Experimental data from PMC7199890 (European journal of medicinal chemistry, 2019).
Where “and” joins values, the source holds several entries; their conditions need not be identical. Identical values can stand only once. Counter-ions that a name gives are not always drawn.

Tests used:
Test in all cases: Radioligand binding
hA2AAR = hA2AAR (Homo sapiens, UniProt P29274); conditions: for hA1/hA2A: selectivity ratio of Ki values
hA3AR = target: T1, hA3AR (Homo sapiens, UniProt P0DMS8); conditions: for hA1/hA3 / hA2A/hA3: selectivity ratio of Ki values
T1 sequence (P0DMS8 1-318): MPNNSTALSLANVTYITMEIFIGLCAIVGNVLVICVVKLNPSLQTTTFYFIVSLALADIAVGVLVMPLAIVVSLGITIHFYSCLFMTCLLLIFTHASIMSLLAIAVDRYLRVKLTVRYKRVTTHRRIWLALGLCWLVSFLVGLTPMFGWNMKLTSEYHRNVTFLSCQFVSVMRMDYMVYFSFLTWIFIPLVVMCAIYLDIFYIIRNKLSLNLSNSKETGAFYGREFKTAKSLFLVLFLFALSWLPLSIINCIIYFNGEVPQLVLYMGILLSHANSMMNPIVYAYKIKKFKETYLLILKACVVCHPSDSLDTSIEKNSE
Outline: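 Displacement of [125I]AB-MECA binding on membranes from CHO cells expressing recombinant hA3AR. […] ADA (3 units/mL) was present during membrane preparation, a 30 min 30 °C preincubation and radioligand incubation. DMSO was ≤2% final. At least six competitor concentrations spanning 3 log units were used. Incubations ended by GF/B filtration and three rinses.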

hA1AR = target: T2, hA1AR (Homo sapiens, UniProt P30542); conditions: read-out: hA1 % of inhibition
T2 sequence (P30542 1-326): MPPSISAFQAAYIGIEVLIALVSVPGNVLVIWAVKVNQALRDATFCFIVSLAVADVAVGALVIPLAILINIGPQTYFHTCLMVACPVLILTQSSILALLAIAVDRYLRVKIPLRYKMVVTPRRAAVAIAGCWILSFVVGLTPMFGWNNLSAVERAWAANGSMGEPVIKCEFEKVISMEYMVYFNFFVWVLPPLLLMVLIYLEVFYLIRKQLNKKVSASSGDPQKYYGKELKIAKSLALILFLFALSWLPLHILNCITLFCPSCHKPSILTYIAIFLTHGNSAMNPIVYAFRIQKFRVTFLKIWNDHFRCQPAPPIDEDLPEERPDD
Outline: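 Membranes came from CHO cells expressing recombinant hA1AR, labelled with [3H]R-PIA. ADA (3 units/mL) was present during membrane preparation, a 30 min 30 °C preincubation and radioligand incubation. Test compound was dissolved in DMSO and diluted in buffer, DMSO ≤2% final. Incubations ended by GF/B filtration and three buffer rinses. The read-out is % inhibition of specific binding at a single concentration.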

Sequence of hA2AAR (P29274 whole entry): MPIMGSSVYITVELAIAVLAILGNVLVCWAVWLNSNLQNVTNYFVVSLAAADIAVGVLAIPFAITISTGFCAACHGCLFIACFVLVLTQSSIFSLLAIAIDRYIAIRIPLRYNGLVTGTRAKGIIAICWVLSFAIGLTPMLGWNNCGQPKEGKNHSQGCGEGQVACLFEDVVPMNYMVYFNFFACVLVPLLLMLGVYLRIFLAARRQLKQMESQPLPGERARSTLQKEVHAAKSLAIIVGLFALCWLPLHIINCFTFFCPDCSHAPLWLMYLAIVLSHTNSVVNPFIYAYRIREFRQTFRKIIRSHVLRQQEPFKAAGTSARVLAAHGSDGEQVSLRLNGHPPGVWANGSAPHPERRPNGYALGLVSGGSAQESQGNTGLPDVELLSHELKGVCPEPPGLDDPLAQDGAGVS

hA1/hA2A (hA2AAR)	hA1/hA3 (hA3AR)	hA2A/hA3 (hA3AR)	inhibition at 10 µM (hA1AR) [%]	Ki (hA2AAR) [nM]	Ki (hA3AR) [nM]	SMILES
>49	>3759	76.3	–	–	–	Cn1cc2c(nc(NC(=O)Nc3ccc(CC(=O)NCCCCCN)cc3)n3nc(-c4ccco4)nc23)n1 [Compound 11, N-(5-aminopentyl)-2-(4-(3-(2-(furan-2-yl)-8-methyl-8H-pyrazolo[4,3-e][1,2,4]triazolo[1,5-c]pyrimidin-5-yl)ureido)phenyl) acetamide trifluoroacetate salt]
>37.4	>520	14	–	–	–	Cn1cc2c(nc(NC(=O)Nc3ccc(CC(=O)NCCOCCOCCN)cc3)n3nc(-c4ccco4)nc23)n1.O=C(O)C(F)(F)F [Compound 12, 2-(2-(2-(2-(4-(3-(2-(furan-2-yl)-8-methyl-8H-pyrazolo[4,3-e][1,2,4]triazolo[1,5-c]pyrimidin-5-yl)ureido)phenyl)acetamido)ethoxy)ethoxy)ethanamine trifluoroacetate salt]
>30	>970	30.3	–	–	–	Cn1cc2c(nc(NC(=O)Nc3ccc(CC(=O)NCCCOCCOCCOCCCN)cc3)n3nc(-c4ccco4)nc23)n1.O=C(O)C(F)(F)F [Compound 13, N-(3-(2-(2-(3-aminopropoxy)ethoxy)ethoxy)propyl)-2-(4-(3-(2-(furan-2-yl)-8-methyl-8H-pyrazolo[4,3-e][1,2,4]triazolo[1,5-c]pyrimidin-5-yl)ureido)phenyl)acetamide trifluoroacetate salt]
>94	>73	0.69	29	95.7	137	Cn1cc2c(nc(NC(=O)Nc3ccc(CC(=O)NCCOCCOCCNC(=S)Nc4ccc(-c5c6ccc(=O)cc-6oc6cc(O)ccc56)c(C(=O)O)c4)cc3)n3nc(-c4ccco4)nc23)n1 [Compound 17, 5-(3-(2-(2-(2-(2-(4-(3-(2-(furan-2-yl)-8-methyl-8H-pyrazolo[4,3-e][1,2,4]triazolo[1,5-c]pyrimidin-5-yl)ureido)phenyl)acetamido)ethoxy)ethoxy)ethyl)thioureido)-2-(6-hydroxy-3-oxo-3H-xanthen-9-yl)benzoate]
–	>909	16.5	55	–	–	C#CCCC(=O)Nc1nc2nn(C)cc2c2nc(-c3ccco3)nn12 [Compound 19, N-(2-(furan-2-yl)-8-methyl-8H-pyrazolo[4,3-e][1,2,4]triazolo[1,5-c]pyrimidin-5-yl)pent-4-ynamide]

The remaining lines, values behind:

SMILES	hA1/hA2A (hA2AAR)	hA1/hA3 (hA3AR)	hA2A/hA3 (hA3AR)	inhibition at 10 µM (hA1AR) [%]	Ki (hA2AAR) [nM]	Ki (hA3AR) [nM]
Cn1cc2c(nc(NC(=O)Nc3ccc(CC(=O)NCCCNC(=S)Nc4ccc(-c5c6ccc(=O)cc-6oc6cc(O)ccc56)c(C(=O)O)c4)cc3)n3nc(-c4ccco4)nc23)n1 [Compound 14, 5-(3-(3-(2-(4-(3-(2-(furan-2-yl)-8-methyl-8H-pyrazolo[4,3-e][1,2,4]triazolo[1,5-c]pyrimidin-5-yl)ureido)phenyl)acetamido)propyl)thioureido)-2-(6-hydroxy-3-oxo-3H-xanthen-9-yl)benzoate]	>96	>96	1	27	–	–
Cn1cc2c(nc(NC(=O)Nc3ccc(CC(=O)NCCCCNC(=S)Nc4ccc(-c5c6ccc(=O)cc-6oc6cc(O)ccc56)c(C(=O)O)c4)cc3)n3nc(-c4ccco4)nc23)n1 [Compound 15, 5-(3-(4-(2-(4-(3-(2-(furan-2-yl)-8-methyl-8H-pyrazolo[4,3-e][1,2,4]triazolo[1,5-c]pyrimidin-5-yl)ureido)phenyl)acetamido)butyl)thioureido)-2-(6-hydroxy-3-oxo-3H-xanthen-9-yl)benzoate]	>129	–	0.82	28	–	–
Cn1cc2c(nc(NC(=O)Nc3ccc(CC(=O)NCCCCCNC(=S)Nc4ccc(-c5c6ccc(=O)cc-6oc6cc(O)ccc56)c(C(=O)O)c4)cc3)n3nc(-c4ccco4)nc23)n1 [Compound 16, 5-(3-(5-(2-(4-(3-(2-(furan-2-yl)-8-methyl-8H-pyrazolo[4,3-e][1,2,4]triazolo[1,5-c]pyrimidin-5-yl)ureido)phenyl)acetamido)pentyl)thioureido)-2-(6-hydroxy-3-oxo-3H-xanthen-9-yl)benzoate]	>94	>103	1.1	21	–	–
Cn1cc2c(nc(NC(=O)Nc3ccc(CC(=O)NCCCOCCOCCOCCCNC(=S)Nc4ccc(-c5c6ccc(=O)cc-6oc6cc(O)ccc56)c(C(=O)O)c4)cc3)n3nc(-c4ccco4)nc23)n1 [Compound 18, 5-(3-(1-(4-(3-(2-(furan-2-yl)-8-methyl-8H-pyrazolo[4,3-e] [1,2,4]triazolo[1,5-c]pyrimidin-5-yl)ureido)phenyl)-2-oxo-7,10,13-trioxa-3-azahexadecan-16-yl)thioureido)-2-(6-hydroxy-3-oxo-3H-xanthen-9-yl)benzoate]	>109	>48	0.44	32	91.5	207
C#CCCCCC(=O)Nc1nc2nn(C)cc2c2nc(-c3ccco3)nn12 [Compound 21, N-(2-(furan-2-yl)-8-methyl-8H-pyrazolo[4,3-e][1,2,4]triazolo[1,5-c]pyrimidin-5-yl)hept-6-ynamide]	5.9	122 and 122.7	20.7	–	–	–
C#CCCCCCC(=O)Nc1nc2nn(C)cc2c2nc(-c3ccco3)nn12 [Compound 22, N-(2-(furan-2-yl)-8-methyl-8H-pyrazolo[4,3-e][1,2,4]triazolo[1,5-c]pyrimidin-5-yl)oct-7-ynamide]	>20.7	>781	37.6	–	–	–
